Experimental data: ChEMBL document CHEMBL1157105, “Semisynthesis of natural flavones inhibiting tubulin polymerization, from hesperidin” (J Nat Prod, 2010)

Key:
Ovis aries [1] = species on record: Ovis aries; experiment: Inhibition of sheep brain tubulin polymerization at 2.5 mM after 15 mins by turbidimetry
Summary of the method: (§1)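 Sheep brain microtubule protein purified by two 37 °C/0 °C assembly–disassembly cycles in 100 mM MES pH 6.6, 1 mM EGTA, 0.5 mM MgCl2. Compound in DMSO (1 µL) added to 150 µL microtubule solution, then incubated 37 °C 10 min and 0 °C 5 min. Polymerization rate read by turbidity at 350 nm. Reported as % inhibition at ~2.5 × 10^-3 M or IC50; deoxypodophyllotoxin reference, ratio IC50 compound/IC50 DPPT.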

KB [2] = experiment: Cytotoxicity against human KB cells at 1 uM after 72 hrs by MTS assay
KB [3] = experiment: Cytotoxicity against human KB cells after 72 hrs by MTS assay; type: functional, cell-based
Summary of the method: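 KB cells grown in D-MEM with 10% fetal calf serum under 5% CO2. Seeded at 600 cells/well and dosed 24 h later with DMSO solutions from 0.5 nM to 10 µM (1% DMSO final; vehicle controls). After 72 h, MTS added for 3 h at 37 °C and A490 read, in triplicate. % inhibition = (1 − OD treated/OD control) × 100; IC50 derived.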

Ovis aries [4] = species on record: Ovis aries; experiment: Ratio of compound IC50 to DPPT IC50 for sheep brain tubulin polymerization; summary of the method: as §1
HL-60 [5] = experiment: Induction of apoptosis in human HL60 cells assessed as increase in caspase 3/7 activation at 500 nM after 48 hrs by fluorescence assay relative to control; type: functional
Summary of the method: (§2)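 HL60 cells grown in complete RPMI, seeded at 20 000 cells/well and treated with DMSO-dissolved compound. Vehicle controls; 1 µM doxorubicine positive control. Fluorescence (ex 360/em 465 nm) followed over 3 h. Reported as fold caspase 3/7 activation over control.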

[6] = Inhibition of sheep brain tubulin polymerization after 15 mins by turbidimetry; design: species or system Ovis aries; summary of the method: as §1
HL-60 [7] = experiment: Induction of apoptosis in human HL60 cells assessed as increase in caspase 3/7 activation at 50 nM after 48 hrs by fluorescence assay relative to control; type: functional; summary of the method: as §2

Row | SMILES | inhibition (Ovis aries [1]) [%] | Ratio IC50 (Ovis aries [4]) | IC50 [6] [nM] | Activity (KB [2]) [%] | IC50 (KB [3]) [nM] | fold change (FC) (HL-60 [5]) | fold change (FC) (HL-60 [7])
1 | COc1ccc(-c2oc3c(N(C)C)c(OC)c(OC)c(O)c3c(=O)c2OC)cc1O | 0 | – | – | 40 | – | – | –
2 | COc1ccc(-c2oc3cc(OC)c(OC)c(O)c3c(=O)c2OC)cc1O [CASTICIN] | – | 6.8 | 19000 | – | 97 | 5.3 | –
3 | COc1cc(O)c2c(=O)c(OC)c(-c3ccc(OC)c(O)c3)oc2c1 [AYANIN] | 0 | – | – | 3 | – | – | –
4 | COc1ccc(-c2oc3c(OC)c(OC)cc(O)c3c(=O)c2OC)cc1O | 0 | – | – | 9 | – | – | –
5 | COc1ccc(-c2oc3c(OC)c(OC)c(OC)c(O)c3c(=O)c2OC)cc1O | – | 0.46 | 1300 | – | 8 | – | 6.9

More lines, main results first:

Row | inhibition (Ovis aries [1]) [%] | Ratio IC50 (Ovis aries [4]) | IC50 [6] [nM] | SMILES | Activity (KB [2]) [%] | IC50 (KB [3]) [nM] | fold change (FC) (HL-60 [5]) | fold change (FC) (HL-60 [7])
6 | 36 | – | – | COc1ccc(-c2oc3c(Br)c(OC)c(Br)c(O)c3c(=O)c2OC)cc1O | – | 404 | – | 3.2
7 | – | 5 | 14000 | COc1ccc(-c2oc3c(OC)c(O)c(OC)c(O)c3c(=O)c2OC)cc1O | 10 | – | – | –
